# Results gathered from unrelated publications.
# Protocols differ between the studies behind these lines.
# Target: SNF-related serine/threonine-protein kinase (SNRK, Homo sapiens, UniProt Q9NRH2)
# Sequence (Q9NRH2 1-765, as in one of the studies): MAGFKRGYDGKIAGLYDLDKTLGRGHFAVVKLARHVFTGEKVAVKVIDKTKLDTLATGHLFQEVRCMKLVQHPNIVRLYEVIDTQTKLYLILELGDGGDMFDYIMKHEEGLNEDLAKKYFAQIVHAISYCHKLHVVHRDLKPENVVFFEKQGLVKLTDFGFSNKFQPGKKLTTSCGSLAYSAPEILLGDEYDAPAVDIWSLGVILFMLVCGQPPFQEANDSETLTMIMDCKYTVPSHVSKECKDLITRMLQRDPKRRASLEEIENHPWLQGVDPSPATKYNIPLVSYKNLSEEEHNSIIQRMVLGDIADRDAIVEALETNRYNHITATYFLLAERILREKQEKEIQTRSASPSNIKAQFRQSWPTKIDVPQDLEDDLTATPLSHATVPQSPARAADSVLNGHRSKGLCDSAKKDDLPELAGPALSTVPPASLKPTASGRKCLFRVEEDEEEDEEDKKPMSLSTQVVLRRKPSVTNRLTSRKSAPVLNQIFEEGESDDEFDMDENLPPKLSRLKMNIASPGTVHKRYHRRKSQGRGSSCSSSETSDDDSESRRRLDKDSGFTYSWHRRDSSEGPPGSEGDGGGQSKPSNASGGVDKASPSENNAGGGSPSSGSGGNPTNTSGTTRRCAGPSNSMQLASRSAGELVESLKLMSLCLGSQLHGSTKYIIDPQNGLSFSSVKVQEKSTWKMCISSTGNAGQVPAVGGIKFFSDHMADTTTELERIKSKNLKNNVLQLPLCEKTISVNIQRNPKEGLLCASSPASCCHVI
SMILES,assay,setting,remaining binding
CC(=O)N1CCC(c2ccc(C(=O)NC(=N)N)cc2C(F)(F)F)CC1,"cell-free assay, competition with immobilised ligand",1 µM,100%
COc1ncc2cc3ccccc3nc2c1C#N,"cell-free assay, competition with immobilised ligand",5 µM,100%
Cc1noc([C@H]2C[C@@H](c3ccc(C(F)(F)F)cc3)CN(C(=O)N3CCS(=O)(=O)C3)C2)n1,"cell-free assay, competition with immobilised ligand",1 µM,100%
C[C@@H]1CCN(c2nccc(-c3cnn4ncccc34)n2)C1,binding,1 µM,92%
O=C(c1ccc(Nc2ncc(Cl)c(-c3ccc(Cl)s3)n2)cc1)N1CCC(N2CCCC2)CC1,"binding, competition with immobilised ligand",1 µM,87%
Cc1cnn2ncc(-c3ccnc(N(C)C)n3)c2c1,binding,1 µM,79%
CNC(=O)[C@@H]1CC[C@@H](n2c(-c3ccc4cnccc4c3)nc3ccc(C(=O)NCc4cccc(C(N)=O)c4)cc32)C1,"binding, competition with immobilised ligand",1 µM,100%
C[C@H](c1ccnc(Nc2nc3ccc(-c4cc(N(C)C)ncn4)cc3[nH]2)c1)N1CCN(C(=O)CC(F)(F)F)CC1,"cell-free assay, competition with immobilised ligand",0.1 µM,100%
O=C(Nc1c[nH]nc1C(=O)NC1CCNCC1)c1cc(F)cc(F)c1,"binding, competition with immobilised ligand",1 µM,97%
N[C@H]1CCN(c2nccc(-c3cnn4ncccc34)n2)C1,binding,1 µM,100%
COc1cnc(Nc2cccc(S(N)(=O)=O)c2)nc1N1CCN(c2ccccc2)CC1,"binding, competition with immobilised ligand",1 µM,88%
C[C@@H](c1ccc(-n2cnc3c(N)ncnc32)cc1)N1CCc2nn(C)c(Cc3ccccc3)c2C1=O,"binding, competition with immobilised ligand",0.1 µM,98%
COc1ccnn2ncc(-c3ccnc(N(C)C)n3)c12,binding,1 µM,93%
CCN1CCN(Cc2ccc(C(=O)Nc3ccc(C)c(Oc4ccc5c(c4)CC(=O)N5)c3)cc2C(F)(F)F)CC1,"binding, competition with immobilised ligand",1 µM,98%
CO[C@@H](C)c1c(Nc2ccc([C@H](N(C)C(=O)C3CCS(=O)(=O)CC3)C(F)(F)F)cc2)cnc2cc(Cl)nn12,"cell-free assay, competition with immobilised ligand",1 µM,100%
F[C@@H]1CCN(c2nccc(-c3cnn4ncccc34)n2)C1,binding,1 µM,100%
O=c1nc(-c2ccccn2)sc2ccccc12,"binding, competition with immobilised ligand",1 µM,100%
CN(CCCC(F)(F)F)c1nccc(-c2cnn3ncccc23)n1,binding,1 µM,100%
CC(=O)N1CCC(c2ccc(C(=O)NC3=NCCN3)cc2C(F)(F)F)CC1,"cell-free assay, competition with immobilised ligand",1 µM,98%
O=C(c1ccc(Nc2nccc(-c3cc4ccccc4s3)n2)cc1)N1CCC(N2CCCC2)CC1,"binding, competition with immobilised ligand",1 µM,100%
COc1ccc2c(c1)O[C@H](c1ccc(OC)c(OC)c1)C[C@@H]2NC(=O)C1(c2ccc3c(c2)OC(F)(F)O3)CC1,"cell-free assay, competition with immobilised ligand",1 µM,92%
O=C(c1ccc(Nc2ncc(Cl)c(-c3cc4ccccc4s3)n2)cc1)N1CCC(N2CCCC2)CC1,"binding, competition with immobilised ligand",1 µM,87%
